The results in this text go back to ChEMBL document CHEMBL1125690, “Quinazoline antifolate thymidylate synthase inhibitors: heterocyclic benzoyl ring modifications” (J Med Chem, 1991).

The test system of one experiment is L1210. Briefly: In vitro inhibition of L1210 cell growth in culture. The experiment is classed as functional, cell-based. The settings on record: Mus musculus. The method, boiled down:
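L1210 mouse leukaemia cells grown in culture. The value reported is the IC50 for inhibition of cell growth.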

For a further experiment, the target named is Thymidylate synthase (Mus musculus, UniProt P07607). The experiment in a line: In vitro inhibition of partially purified L1210 thymidylate synthase (TS).
Thymidylate synthase, sequence (P07607 whole entry): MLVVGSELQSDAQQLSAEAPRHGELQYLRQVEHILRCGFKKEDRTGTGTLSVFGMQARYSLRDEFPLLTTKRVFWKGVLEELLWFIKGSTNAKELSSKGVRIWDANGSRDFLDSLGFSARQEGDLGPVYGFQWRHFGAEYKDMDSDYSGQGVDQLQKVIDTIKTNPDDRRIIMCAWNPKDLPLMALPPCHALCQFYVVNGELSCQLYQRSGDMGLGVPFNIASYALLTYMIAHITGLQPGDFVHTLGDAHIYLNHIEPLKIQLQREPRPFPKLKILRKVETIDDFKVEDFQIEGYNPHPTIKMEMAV

For orientation: IC50 means the point on the concentration scale where inhibition reaches its midpoint.

As to `Cc1nc2ccc(CN(C)c3cnc(C(=O)N[C@@H](CCC(=O)O)C(=O)O)nc3)cc2c(=O)[nH]1`, the IC50 in the experiment with L1210 was determined as 1.4 µM; on Thymidylate synthase, 2.34 µM.

Regarding `CCCN(Cc1ccc2nc(C)nc(O)c2c1)c1ccc(C(=O)N[C@H](CCC(=O)O)C(=O)O)s1`, the figures for the half-inhibitory concentration (IC50) in the experiment on L1210 and against Thymidylate synthase were 0.4 µM and 1.85 µM, respectively.

Take `C=CCN(Cc1ccc2nc(C)nc(O)c2c1)c1ccc(C(=O)N[C@H](CCC(=O)O)C(=O)O)s1`: the results for the half-inhibitory concentration (IC50) in the experiment on L1210 and against Thymidylate synthase were 0.058 µM and 1.68 µM, respectively.

On to `Cc1nc(O)c2cc(CN(CCF)c3ccc(C(=O)N[C@H](CCC(=O)O)C(=O)O)s3)ccc2n1`, for which the IC50 came out at 0.1 µM in the experiment on L1210 and 0.55 µM at Thymidylate synthase.

For `C=CCN(Cc1ccc2nc(C)nc(O)c2c1)c1cnc(C(=O)N[C@H](CCC(=O)O)C(=O)O)s1`, the IC50 was found to be 0.013 µM with L1210 and 1.07 µM against Thymidylate synthase.

Turning to `CCN(Cc1ccc2nc(C)[nH]c(=O)c2c1)c1ccc(C(=O)N[C@@H](CCC(=O)O)C(=O)O)nc1`, the figures for the IC50 with L1210 and against Thymidylate synthase were 0.64 µM and 0.15 µM, respectively.

In the case of `Cc1nc(O)c2cc(CN(CCCO)c3ccc(C(=O)N[C@H](CCC(=O)O)C(=O)O)s3)ccc2n1`, the IC50 was determined as 3 µM in the experiment with L1210 and 3.36 µM against Thymidylate synthase.

Consider `Cc1nc2ccc(CN(CCF)c3ccc(C(=O)N[C@@H](CCC(=O)O)C(=O)O)nc3)cc2c(=O)[nH]1`, for which the IC50 in the experiment on L1210 is 0.14 µM; against Thymidylate synthase, 0.16 µM.

As for `CCN(Cc1ccc2nc(C)[nH]c(=O)c2c1)c1ccc(C(=O)N[C@@H](CCC(=O)O)C(=O)O)cc1`, at Thymidylate synthase, the midpoint of inhibition, the IC50, lay at 0.26 µM.

With `Cc1nc(O)c2cc(CN(C)c3ccc(C(=O)N[C@H](CCC(=O)O)C(=O)O)s3)ccc2n1`, the IC50 in the experiment with L1210 worked out at 0.007 µM.

Regarding `CCN(Cc1ccc2nc(C)nc(O)c2c1)c1ncc(C(=O)N[C@H](CCC(=O)O)C(=O)O)s1`, the IC50 in the experiment on L1210 was 0.9 µM; against Thymidylate synthase, 0.76 µM.

Regarding `Cc1nc(O)c2cc(CN(CCCO)c3cnc(C(=O)N[C@H](CCC(=O)O)C(=O)O)s3)ccc2n1`, the values for the half-inhibitory concentration (IC50) in the experiment on L1210 and at Thymidylate synthase were 0.06 µM and 1.74 µM, respectively.

`CCN(Cc1ccc2nc(CF)nc(O)c2c1)c1ccc(C(=O)N[C@H](CCC(=O)O)C(=O)O)s1`: the IC50 with L1210 amounted to 0.11 µM; on Thymidylate synthase, 0.93 µM.

For the molecule `Cc1nc2ccc(CN(C)c3ccc(C(=O)N[C@@H](CCC(=O)O)C(=O)O)nc3)cc2c(=O)[nH]1`, the values for the concentration for half-maximal inhibition (IC50) with L1210 and against Thymidylate synthase were 0.16 µM and 0.35 µM, respectively.

For `CN(Cc1ccc2nc(CO)nc(O)c2c1)c1ccc(C(=O)N[C@H](CCC(=O)O)C(=O)O)s1`, the values for the IC50 with L1210 and against Thymidylate synthase were 0.78 µM and 1.36 µM, respectively.

With `Cc1nc(O)c2cc(CN(C)c3cnc(C(=O)N[C@H](CCC(=O)O)C(=O)O)s3)ccc2n1`, the IC50 in the experiment with L1210 is 0.006 µM; against Thymidylate synthase it was 0.42 µM.

On to `Cc1nc(O)c2cc(CNc3ccc(C(=O)N[C@H](CCC(=O)O)C(=O)O)s3)ccc2n1`, for which the half-inhibitory concentration (IC50) in the experiment with L1210 was 3 µM; against Thymidylate synthase it was 24.8 µM.

For `Cc1nc(O)c2cc(CN(CCO)c3ccc(C(=O)N[C@H](CCC(=O)O)C(=O)O)s3)ccc2n1`, the values for the concentration for half-maximal inhibition (IC50) in the experiment on L1210 and against Thymidylate synthase were 0.1 µM and 1.2 µM, respectively.

With `O=C(O)CC[C@@H](NC(=O)c1ccc(N(CCF)Cc2ccc3nc(CF)nc(O)c3c2)s1)C(=O)O`, the IC50 came out at 0.67 µM in the experiment with L1210 and 1.07 µM against Thymidylate synthase.

On to `CCN(Cc1ccc2nc(C)nc(O)c2c1)c1nnc(C(=O)N[C@H](CCC(=O)O)C(=O)O)s1`, for which the half-inhibitory concentration (IC50) in the experiment on L1210 worked out at 2.4 µM; against Thymidylate synthase it was 0.94 µM.

In the case of `C=CCN(Cc1ccc2nc(C)[nH]c(=O)c2c1)c1ccc(C(=O)N[C@@H](CCC(=O)O)C(=O)O)nc1`, the concentration for half-maximal inhibition (IC50) in the experiment on L1210 was 0.13 µM; against Thymidylate synthase, 0.76 µM.

For the molecule `CN(Cc1ccc2nc(CF)nc(O)c2c1)c1ccc(C(=O)N[C@H](CCC(=O)O)C(=O)O)s1`, the half-maximal inhibitory concentration (IC50) came out at 0.016 µM in the experiment on L1210 and 1.36 µM on Thymidylate synthase.

On to `C#CCN(Cc1ccc2nc(C)nc(O)c2c1)c1ccc(C(=O)N[C@H](CCC(=O)O)C(=O)O)s1`, for which the figures for the IC50 with L1210 and against Thymidylate synthase were 0.06 µM and 0.44 µM, respectively.

For the molecule `Cc1nc2ccc(CN(C)c3ccc(C(=O)N[C@@H](CCC(=O)O)C(=O)O)cn3)cc2c(=O)[nH]1`, the half-inhibitory concentration (IC50) in the experiment with L1210 was 1.6 µM; against Thymidylate synthase, 4.25 µM.

Take `Cc1nc2ccc(CN(C)c3ccc(C(=O)N[C@@H](CCC(=O)O)C(=O)O)cc3)cc2c(=O)[nH]1`: half-maximal inhibition against Thymidylate synthase (IC50) required 0.25 µM.

With `C#CCN(Cc1ccc2nc(C)[nH]c(=O)c2c1)c1ccc(C(=O)N[C@@H](CCC(=O)O)C(=O)O)nc1`, the IC50 with L1210 is 0.06 µM; against Thymidylate synthase, 0.04 µM.

Turning to `CCN(Cc1ccc2nc(C)nc(O)c2c1)c1ccc(C(=O)N[C@H](CCC(=O)O)C(=O)O)s1`, the results for the IC50 in the experiment on L1210 and against Thymidylate synthase were 0.016 µM and 0.58 µM, respectively.

Turning to `CCN(Cc1ccc2nc(CO)nc(O)c2c1)c1ccc(C(=O)N[C@H](CCC(=O)O)C(=O)O)s1`, the half-inhibitory concentration (IC50) with L1210 came to 2.7 µM; at Thymidylate synthase, 1.03 µM.

Take `CCN(Cc1ccc2nc(C)nc(O)c2c1)c1cnc(C(=O)N[C@H](CCC(=O)O)C(=O)O)s1`: the IC50 was determined as 0.008 µM in the experiment on L1210 and 0.23 µM against Thymidylate synthase.

As to `C#CCN(Cc1ccc2nc(C)nc(O)c2c1)c1cnc(C(=O)N[C@H](CCC(=O)O)C(=O)O)s1`, the IC50 came out at 0.008 µM in the experiment with L1210 and 0.23 µM at Thymidylate synthase.

In the case of `Cc1nc(O)c2cc(CN(CC#N)c3ccc(C(=O)N[C@H](CCC(=O)O)C(=O)O)s3)ccc2n1`, the 50% inhibitory concentration (IC50) in the experiment with L1210 came to 0.2 µM; against Thymidylate synthase it was 3.08 µM.

As for `Cc1nc(O)c2cc(CNc3cnc(C(=O)N[C@H](CCC(=O)O)C(=O)O)s3)ccc2n1`, the IC50 in the experiment with L1210 is 0.28 µM; on Thymidylate synthase it was 7.12 µM.

`CN(Cc1ccc2nc(CO)nc(O)c2c1)c1cnc(C(=O)N[C@H](CCC(=O)O)C(=O)O)s1`: the IC50 in the experiment on L1210 is 0.3 µM; against Thymidylate synthase, 0.49 µM.

As for `Cc1nc(O)c2cc(CN(CCO)c3cnc(C(=O)N[C@H](CCC(=O)O)C(=O)O)s3)ccc2n1`, the IC50 with L1210 amounted to 0.02 µM; on Thymidylate synthase it was 0.42 µM.

Turning to `CCN(Cc1ccc2nc(CF)nc(O)c2c1)c1cnc(C(=O)N[C@H](CCC(=O)O)C(=O)O)s1`, the IC50 was 0.1 µM with L1210 and 0.22 µM against Thymidylate synthase.

`Cc1nc(O)c2cc(CN(CCF)c3cnc(C(=O)N[C@H](CCC(=O)O)C(=O)O)s3)ccc2n1`: the 50% inhibitory concentration (IC50) in the experiment on L1210 was 0.02 µM; on Thymidylate synthase, 0.19 µM.
